Screens deposited in PubChem BioAssay by several laboratories.
A selection: hits, their analogues and other compounds. The true share with any hit is near 2.9%.
Arr AP2 block – inhibitors of beta-arrestin/AP2 binding, primary screen, biochemical, GPCR trafficking, flow cytometry. beta-arrestin 1 C-terminal peptide binding to AP2 beta2-adaptin appendage (human). FITC-arrestin peptide / GST-AP2 beads; AP2 beta2 appendage carries R879A mutation. inhibition, % at 10 µM. 340,000 compounds, 0.31% hits. AID 504490, 2011;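 active = inhibition above a set limit, near 3 SD of compounds lacking own fluorescence, cut at about 54% in these data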;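 note: plate controls were DMSO wells for no effect and 5 µM unlabelled arrestin peptide for full effect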
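Material – AP2 appendage R879A on GSH beads · Buffer or medium – PBS with 0.05% Tween 20 and 0.1% BSA · Probe or stimulus – fluorescein-tagged arrestin peptide at 50 nM final · Incubation – compound with beads 12 min RT, then probe 1 h RT · Detection – high-throughput flow cytometry of beads, ex 488, em 535 nm · Evaluation – percent response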
CaV13 ICDI inh – Primary screen for inhibitors of IQ motif and Ca2+-dependent inactivation inhibitor domain binding in CACNA1D, Förster resonance energy transfer in living cells, …; HEK cells, CFP/YFP FRET ICDI-IQ, plate reader, 10 min; percent FRET-ratio fall versus neutral wells; inhibition, % at 12.3 µM; 340,000 compounds, 0.098% hits;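 active = mean replicate inhibition of at least 30% and at least 1% of replicates passing that level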;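 note: 0% = median of the neutral control wells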
ADAM10 inh – human ADAM10 inhibitors, primary screen, biochemical, QFRET, HTS | 370,000 compounds, 0.62% hits | AID 720582, 2013 | recombinant ADAM10, EDANS/DABCYL FRET peptide cleavage, 3 h | inhibition, % at 7 µM;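 active = inhibition above a per-campaign cutoff equal to the mean of compounds falling between control-based bounds plus 3 SD, cut at about 20% in these data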;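 note: 0% = DMSO wells while the 100% control is not disclosed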
CendR NRP1 mod – modulators of CendR peptide binding to NRP-1, primary screen, biochemical, fluorescence polarization, uHTS | Neuropilin-1 (Homo sapiens), O14786 | FAM-RPARPAR peptide binding to NRP-1 | inhibition, % at 25 µM | 360,000 compounds, 0.85% hits | AID 602438, 2012;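 active = inhibition or corrected inhibition above about 18%, plus a signal ratio from 0.5 to 1.5, limit read from the data, passing the limit was not always enough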
Target sequence (O14786 whole entry, looked up): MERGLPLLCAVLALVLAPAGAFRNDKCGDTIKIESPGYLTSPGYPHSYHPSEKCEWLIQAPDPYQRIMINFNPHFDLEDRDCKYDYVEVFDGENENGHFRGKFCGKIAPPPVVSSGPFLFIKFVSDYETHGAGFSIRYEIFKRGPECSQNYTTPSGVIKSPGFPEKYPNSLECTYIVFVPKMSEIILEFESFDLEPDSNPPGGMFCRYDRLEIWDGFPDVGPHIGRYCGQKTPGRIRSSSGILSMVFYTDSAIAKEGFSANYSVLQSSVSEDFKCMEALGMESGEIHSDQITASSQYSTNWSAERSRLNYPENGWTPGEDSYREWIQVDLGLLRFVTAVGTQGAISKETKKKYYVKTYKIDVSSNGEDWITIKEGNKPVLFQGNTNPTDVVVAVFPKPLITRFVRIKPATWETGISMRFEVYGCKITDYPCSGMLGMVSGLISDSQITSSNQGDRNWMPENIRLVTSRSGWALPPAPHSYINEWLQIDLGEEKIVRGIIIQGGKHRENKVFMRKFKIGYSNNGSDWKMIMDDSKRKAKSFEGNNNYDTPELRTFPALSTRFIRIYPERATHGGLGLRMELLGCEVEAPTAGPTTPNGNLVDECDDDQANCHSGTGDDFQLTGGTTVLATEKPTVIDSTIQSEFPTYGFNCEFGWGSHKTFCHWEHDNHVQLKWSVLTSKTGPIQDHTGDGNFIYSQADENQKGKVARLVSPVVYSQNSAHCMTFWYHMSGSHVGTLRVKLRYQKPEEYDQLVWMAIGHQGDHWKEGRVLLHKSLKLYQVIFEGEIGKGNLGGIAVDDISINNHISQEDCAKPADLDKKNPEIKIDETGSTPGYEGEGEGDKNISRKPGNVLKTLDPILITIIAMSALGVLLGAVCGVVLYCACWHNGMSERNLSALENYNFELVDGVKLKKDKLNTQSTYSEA
FAS-TE inh – FAS thioesterase domain inhibitors, primary screen, biochemical, fluorescence intensity, uHTS | recombinant FAS-TE, OMFH fluorogenic substrate, fluorescence endpoint | inhibition, % at 15 µM | 360,000 compounds, 0.67% hits;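 active = compounds whose normalised, plate-corrected inhibition of enzyme fluorescence in the single-dose primary screen is 50% or more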;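 note: 0% = DMSO with enzyme and 100% = substrate without enzyme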
ADAM17 inh – ADAM17 inhibitors, primary screen, biochemical, QFRET | Disintegrin and metalloproteinase domain-containing protein 17 (Homo sapiens), P78536 | recombinant ADAM17, EDANS/DABCYL FRET peptide cleavage | inhibition, % at 6.95 µM | 370,000 compounds, 0.83% hits;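 active = inhibition above the mean of compounds lying between control limits plus 3 SD, set per campaign, cut at about 8.5% in these data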;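 note: 0% = DMSO-only wells as the low control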
ADAM10 confirm – human ADAM10 inhibitors, confirmation, biochemical, QFRET, triplicate; shares compounds with ADAM10 inh; ADAM10 QFRET peptide cleavage, EDANS fluorescence; inhibition, % at 6.95 µM; 2,100 compounds, 1% hits;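 active = inhibition above about 20% chosen separately for each screening run, limit read from the data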;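 note: 0% = DMSO wells and 100% = marimastat wells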
ADAM17 ctr – ADAM17 inhibitors, counter-screen for ADAM10 exosite inhibitor project, biochemical, QFRET, high throughput | inhibition, % at 6.95 µM | shares compounds with ADAM10 inh | AID 743214, 2013 | ADAM17 QFRET peptide cleavage, EDANS fluorescence | 2,100 compounds, 0.5% hits;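 active = mean triplicate inhibition above the solvent-only control wells' mean plus 3 SD, cut at about 12% in these data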;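 note: 0% = DMSO wells and 100% = marimastat wells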
ADAM10 ctr – ADAM10 inhibitors, counter-screen for ADAM17 exosite inhibitor project, biochemical, FRET, human ADAM10; recombinant ADAM10, EDANS/DABCYL FRET peptide cleavage, 3 h; shares compounds with ADAM17 inh; AID 743256, 2014; 2,900 compounds, 47% hits; inhibition, % at 6.95 µM;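 active = mean inhibition over the triplicate runs exceeds the activity threshold set in the earlier primary screen, cut at about 20% in these data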;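 note: 0% = DMSO wells and 100% = marimastat wells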
ADAM17 confirm – ADAM17 inhibitors, hit retest, confirmation, biochemical, QFRET peptide cleavage. shares compounds with ADAM17 inh. recombinant ADAM17, EDANS/DABCYL QFRET peptide cleavage. inhibition, % at 6.95 µM. 2,900 compounds, 65% hits;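 active = mean inhibition across replicates above the hit cutoff set in the primary screen, cut at about 8.5% in these data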;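 note: 0% = DMSO wells and 100% = marimastat wells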
Numbers without * were called inactive; . = no result given.

SMILES	Arr AP2 block	CaV13 ICDI inh	ADAM10 inh	CendR NRP1 mod	FAS-TE inh	ADAM17 inh	ADAM10 confirm	ADAM17 ctr	ADAM10 ctr	ADAM17 confirm
CC(=O)N(C)c1ccc(NC(=O)C(Sc2ccccc2)c2ccccc2)cc1 (centres undefined)	45	-5	2	1	7	0	.	.	.	.
Cc1ccccc1-c1cc(-c2ccccc2O)n[nH]1	-3	-5	24*	-14	-10	11*	3	1	14	10.0*
OCCCn1c(CCNc2nc(-c3ccc(F)cc3)cs2)nc2cc(C(F)(F)F)ccc21	-5	-11	21*	5	22	7	5	1	.	.
COc1ccc(/C=C(/C(=O)Nc2ccccc2C(=O)NC(C)C)c2ccccc2)cc1	32	-6	20*	-13	23	9.6*	10	3	15	9
Cn1nc(C(C)(C)C)cc1C(=O)N1CCCCC1c1cc(C(=O)Nc2ccc(F)c(Cl)c2)no1 (centres undefined)	.	-5	20*	-2	22	12*	5	2	20*	12*
COc1ccc2c(c1)C[C@]1(C)c3ccccc3C(=O)N(Cc3ccccc3)[C@H]21	5	-10	26*	-2	29	5	3	1	.	.
CCOC(=O)C1=C(C)Nc2ccccc2N/C1=N\S(=O)(=O)c1cccc(Cl)c1	1	-7	-6	9	-3	-1	.	.	.	.
CCOC(=O)c1csc(NC(=O)C2CCCN(S(=O)(=O)c3ccc(Br)s3)C2)n1 (centres undefined)	.	.	7	.	.	5	.	.	.	.
CC(C)OC(=O)N(C)C[C@@H]1OCc2cnnn2CCCC(=O)N([C@H](C)CO)C[C@@H]1C	.	-3	-8	-14	-4	-1	.	.	.	.
COc1ccc(NC(=O)C(OC)c2ccccc2)cc1Cl (centres undefined)	-11	-4	-3	-6	-5	-3	.	.	.	.
O=C(COC(=O)c1ccc(Sc2ncn[nH]2)c([N+](=O)[O-])c1)Nc1ccc(Cl)c(Cl)c1	.	.	20*	.	.	10.0*	8	1	38*	20*
COc1ccc(COC(=O)C2CCN(S(=O)(=O)c3ccc(Cl)cc3)CC2)cc1	-2	-6	-3	-14	32	-1	.	.	.	.
O=C(C(=Cc1ccc(F)cc1)c1ccccc1)c1ccc(O)cc1	27	-5	24*	5	18	9.6*	4	1	27*	11*
Cc1[nH]c2ccccc2c1C(=O)COC(=O)C1CC(=O)N(Cc2ccccc2)C1 (centres undefined)	-4	-6	8	12	-1	-1	.	.	.	.
O=C(NCc1cccs1)C1CCCN(S(=O)(=O)c2ccccc2)C1 (centres undefined)	.	.	-8	.	.	5	.	.	.	.
O=C(NCC1CC1)c1ccc(Nc2nc3ccc(Br)cc3[nH]2)cc1	-9	-10	-60	-1	6	-19	.	.	.	.
Cc1ccc(-c2cc(-c3ccccc3[N+](=O)[O-])[nH]n2)c(O)c1	8	-8	11	7	6	4	.	.	.	.
CCCc1nc2ccccc2c(C(=O)OCC(=O)Nc2ccc(S(=O)(=O)N3CCOCC3)cc2)c1CC	1	-5	40*	0	28	18*	10	4	30*	18*
CC(C)C[C@H](NC(=O)c1nc[nH]c1C(=O)NCC(=O)OC(C)(C)C)C(=O)OCc1ccccc1	10	-6	30*	-14	30	14*	3	1	36*	19*
O=C(c1ccncc1)N1CC[C@H]2[C@H](CCCN2Cc2cc(F)cc(F)c2)C1	.	.	-10	.	.	-7	.	.	.	.
CC(C)CC(C(=O)OCC(=O)Nc1cccc(Cl)c1)N1C(=O)C2CC=CCC2C1=O (centres undefined)	6	-1	35*	-5	19	17*	3	0	27*	11*
CCn1c(CNc2nc(-c3ccccc3)cs2)nnc1SCC(=O)NCc1ccccc1	-3	-4	20*	15	9	11*	2	0	10	13*
O=C1c2ccccc2C(=O)N1CCCCN(C(=O)c1cccc([N+](=O)[O-])c1)c1ccc(Cl)cc1	-5	-4	26*	3	34	10*	5	2	30*	14*
Cc1ccc(N(CC(=O)Nc2cc(Cl)ccc2Oc2ccccc2)S(C)(=O)=O)cc1C	-7	-5	7	0	24	2	.	.	.	.
Cc1cc(N2CCOCC2)ccc1/C=C\[N+](=O)[O-]	5	-5	20*	4	-9	5	1	0	.	.
Cc1cc(NC(=O)COC(=O)[C@@H](NS(=O)(=O)c2ccccc2)C(C)C)no1	4	-4	-9	-11	-2	-1	.	.	.	.
COc1ccc(CN([C@H](CO)CC(C)C)S(=O)(=O)N(Cc2ccccc2)[C@H](CO)CC(C)C)cc1	-6	-12	43*	3	22	23*	13	4	63*	35*
